Experimental data published in ChEMBL document CHEMBL1134845, “Syntheses and biological activities of a novel group of steroidal derived inhibitors for human Cdc25A protein phosphatase” (J Med Chem, 2001).

Assays:
LOX IMVI = assay: Growth inhibitory activity was determined against LOX IMVI cancer cell line of melanoma; assay type: functional, Homo sapiens; settings: Homo sapiens, LOX IMVI
Outline: (§1)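 NCI 60 human tumour cell line screen run at the National Cancer Institute. Cell growth and viability read with the protein stain sulforhodamine B, which binds basic amino acids of cells left attached after washing. […] MG MID is the mean GI50 calculated over all panels.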

U-251 = assay: Growth inhibitory activity was determined against U-251 cancer cell line of CNS cancer; assay type: functional; settings: Homo sapiens; outline: as §1
OVCAR-3 = assay: Inhibition of Ovarian cancer in OVCAR-3 cancer cell lines; assay type: functional; settings: Homo sapiens
NCI-H23 = assay: Growth inhibitory activity was determined against NCI-H23 cancer cell line of non-small cell lung cancer; assay type: functional, Homo sapiens; settings: Homo sapiens, NCI-H23; outline: as §1
NCI/ADR-RES = assay: Inhibition of Breast cancer in NCI/ADR-RES cancer cell lines; assay type: functional; settings: Homo sapiens
BT-549 (Homo sapiens) = assay: Inhibition of Breast cancer in BT-549 cancer cell lines
SF-539 = assay: Growth inhibitory activity was determined against SF-539 cancer cell line of CNS cancer; assay type: functional; settings: Homo sapiens; outline: as §1
T47D = assay: Inhibition of Breast cancer in T-47D cancer cell lines; assay type: functional; settings: Homo sapiens
SN12C = assay: Inhibition of Renal cancer in SN12C cancer cell lines; assay type: functional; settings: Homo sapiens
SF-268 = assay: Growth inhibitory activity was determined against SF-268 cancer cell line of CNS cancer; assay type: functional; settings: Homo sapiens; outline: as §1
COLO 205 = assay: Growth inhibitory activity was determined against COLO 205 cancer cell line colon cancer; assay type: functional, Homo sapiens; settings: Homo sapiens, COLO 205; outline: as §1
NCI-H522 = assay: Growth inhibitory activity was determined against NCI-H522 cancer cell line of non-small cell lung cancer; assay type: functional; settings: Homo sapiens; outline: as §1
HT-29 = assay: Inhibition of colon cancer in HT-29 cancer cell lines; assay type: functional; settings: Homo sapiens
Outline: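 Soft agar clonogenic assay of anchorage-independent growth, using HT-29 colon and A549 lung adenocarcinoma cells. The value is the compound concentration that cut colony number to 50% of control.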

[1] = target: T1, M-phase inducer phosphatase 1 (Homo sapiens) (UniProt P30304); assay: Inhibitory activity tested against cell division cycle 25A (assay using fluorescein diphosphate (FDP) as substrate)
T1 sequence (whole entry): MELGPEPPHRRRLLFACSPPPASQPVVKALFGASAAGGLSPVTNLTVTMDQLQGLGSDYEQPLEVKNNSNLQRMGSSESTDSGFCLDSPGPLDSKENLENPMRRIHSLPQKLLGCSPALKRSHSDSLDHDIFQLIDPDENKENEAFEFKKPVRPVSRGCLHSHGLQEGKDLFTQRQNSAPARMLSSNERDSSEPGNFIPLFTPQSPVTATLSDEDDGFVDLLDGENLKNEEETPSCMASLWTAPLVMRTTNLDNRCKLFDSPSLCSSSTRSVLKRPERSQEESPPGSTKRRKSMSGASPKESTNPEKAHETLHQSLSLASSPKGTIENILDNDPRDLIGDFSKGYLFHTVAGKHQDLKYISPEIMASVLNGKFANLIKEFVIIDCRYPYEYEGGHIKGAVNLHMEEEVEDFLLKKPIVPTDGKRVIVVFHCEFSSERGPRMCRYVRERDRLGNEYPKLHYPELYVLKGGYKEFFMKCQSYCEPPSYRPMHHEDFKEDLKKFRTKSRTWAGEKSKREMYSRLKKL
Outline: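 Recombinant human GST-Cdc25A fusion protein, each batch calibrated so that FDP was dephosphorylated linearly over 20 min. Fluorescein diphosphate was the substrate. Reactions ran 15 min at 25 °C in the dark and were stopped with sodium orthovanadate. Fluorescein monophosphate was read at 485 nm excitation and 530 nm emission. IC50 came from at least two independent runs, each in triplicate.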

[2] = target: T1, M-phase inducer phosphatase 1 (Homo sapiens); assay: Inhibitory activity tested against cell division cycle 25A (assay using p-nitro phenyl phosphate (pNPP) as substrate)
SK-MEL-5 = assay: Growth inhibitory activity was determined against SK-MEL-5 cancer cell line of melanoma; assay type: functional, Homo sapiens; settings: Homo sapiens, SK-MEL-5; outline: as §1
786-0 = assay: Inhibition of Renal cancer in 786-0 cancer cell lines; assay type: functional; settings: Homo sapiens
HCC 2998 = assay: Growth inhibitory activity was determined against HCC2998 cancer cell line colon cancer; assay type: functional, Homo sapiens; settings: Homo sapiens, HCC 2998; outline: as §1
[3] = target: Receptor-type tyrosine-protein phosphatase C, CD45 (Homo sapiens) (UniProt P08575); assay: Inhibitory activity tested against human CD45 receptor-type tyrosine-protein phosphatase C
PC-3 = assay: Inhibition of Prostate cancer in PC-3 cancer cell lines; assay type: functional; settings: Homo sapiens
OVCAR-8 = assay: Inhibition of Ovarian cancer in OVCAR-8 cancer cell lines; assay type: functional; settings: Homo sapiens
A549 = assay: Growth inhibitory activity was determined against A549/ATCC cancer cell line of non-small cell lung cancer; assay type: functional, Homo sapiens; settings: Homo sapiens, A549; outline: as §1
UO-31 = assay: Inhibition of Renal cancer in UO-31 cancer cell lines; assay type: functional; settings: Homo sapiens

Chain of Receptor-type tyrosine-protein phosphatase C, CD45 (Homo sapiens) (P08575 whole entry, looked up): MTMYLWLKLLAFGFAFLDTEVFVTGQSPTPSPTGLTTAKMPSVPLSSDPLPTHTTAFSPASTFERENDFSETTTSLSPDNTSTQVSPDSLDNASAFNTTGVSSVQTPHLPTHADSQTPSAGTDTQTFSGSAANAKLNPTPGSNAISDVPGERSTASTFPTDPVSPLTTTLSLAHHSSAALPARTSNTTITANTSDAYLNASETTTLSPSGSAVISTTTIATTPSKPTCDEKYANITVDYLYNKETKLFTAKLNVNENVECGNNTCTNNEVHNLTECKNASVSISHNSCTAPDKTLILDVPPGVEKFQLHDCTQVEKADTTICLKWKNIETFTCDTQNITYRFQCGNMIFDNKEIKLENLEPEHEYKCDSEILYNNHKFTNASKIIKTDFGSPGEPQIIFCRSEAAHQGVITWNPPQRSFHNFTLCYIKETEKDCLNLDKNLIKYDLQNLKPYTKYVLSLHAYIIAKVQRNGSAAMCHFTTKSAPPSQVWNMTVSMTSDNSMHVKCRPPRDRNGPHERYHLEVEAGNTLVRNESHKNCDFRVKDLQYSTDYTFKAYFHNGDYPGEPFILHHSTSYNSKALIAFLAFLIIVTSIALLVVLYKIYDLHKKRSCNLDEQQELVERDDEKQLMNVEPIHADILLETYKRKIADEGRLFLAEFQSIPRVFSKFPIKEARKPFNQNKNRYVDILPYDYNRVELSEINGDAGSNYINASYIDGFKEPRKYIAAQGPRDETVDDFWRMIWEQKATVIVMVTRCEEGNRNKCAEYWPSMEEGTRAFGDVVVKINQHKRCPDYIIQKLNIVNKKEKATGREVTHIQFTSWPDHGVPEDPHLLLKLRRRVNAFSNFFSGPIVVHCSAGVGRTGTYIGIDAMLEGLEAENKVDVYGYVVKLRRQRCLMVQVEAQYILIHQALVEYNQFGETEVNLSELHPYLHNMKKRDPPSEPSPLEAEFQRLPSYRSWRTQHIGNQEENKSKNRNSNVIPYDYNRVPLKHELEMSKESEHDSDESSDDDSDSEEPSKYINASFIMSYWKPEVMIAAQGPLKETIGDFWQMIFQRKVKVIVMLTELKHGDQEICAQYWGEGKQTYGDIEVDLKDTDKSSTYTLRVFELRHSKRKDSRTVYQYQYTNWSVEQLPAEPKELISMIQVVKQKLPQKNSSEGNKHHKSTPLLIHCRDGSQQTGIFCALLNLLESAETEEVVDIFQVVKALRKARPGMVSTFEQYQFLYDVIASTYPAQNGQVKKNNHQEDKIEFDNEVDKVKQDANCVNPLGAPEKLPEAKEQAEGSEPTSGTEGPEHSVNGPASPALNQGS

## C/C(=C\CCCC#N)[C@H]1CC[C@]2(C)[C@@H]([C@H](C)CCCC(C)C)CC[C@H]2[C@@H]1CC(=O)O
LOX IMVI
  GI50: 5.91 µM
U-251
  GI50: 5.53 µM
OVCAR-3
  GI50: 6.77 µM
NCI-H23
  GI50: 7.4 µM
NCI/ADR-RES
  GI50: 6.44 µM
BT-549 (Homo sapiens)
  GI50: 5.75 µM
SF-539
  GI50: 10.5 µM
T47D
  GI50: 8.22 µM
SN12C
  GI50: 7.73 µM
SF-268
  GI50: 16.6 µM
COLO 205
  GI50: 5.92 µM
NCI-H522
  GI50: 17.3 µM
HT-29
  GI50: 6.49 µM
[1]
  IC50: 2.5 µM
[2]
  IC50: 9.3 µM
SK-MEL-5
  GI50: 8.83 µM
786-0
  GI50: 8.69 µM
HCC 2998
  GI50: 4.31 µM
[3]
  IC50: 13.2 µM
PC-3
  GI50: 6.34 µM
OVCAR-8
  GI50: 5.53 µM
A549
  GI50: 7.33 µM
UO-31
  GI50: 9.55 µM
